Test results from ChEMBL document CHEMBL1136801, “Cyclopropane-containing polyamine analogues are efficient growth inhibitors of a human prostate tumor xenograft in nude mice” (J Med Chem, 2003).

How the values were obtained:
[1] = (§1) Toxicity studies on male athymic NCr-nu mice administered ip daily for 5 consecutive days then rested for 10 days, and a second cycle of treatment also followed the q1d x 5 schedule; type: organism-based; conditions: mouse, in vivo, read-out: Lethality
DuPro = assay: Growth inhibitory effect was assessed against the human prostate tumor cell line DuPro using MTT assay; type: functional; conditions: read-out: ID50 (the source's name)
How it was run: (§2)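 Cells seeded at 500 per well and incubated overnight at 37 °C in humidified 95% air/5% CO2, then exposed to serially diluted drug for 6 days, each concentration in quadruplicate, with buffer controls. MTT (5 mg/mL solution) added for 4 h at 37 °C; lysed overnight at 37 °C in SDS/DMF buffer, pH 4.8; absorbance at 570 nm. ID50 is the concentration giving 50% growth inhibition.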

DU-145 = assay: Growth inhibitory effect was assessed against the human prostate tumor cell line Du-145 using MTT assay; type: functional; conditions: read-out: ID50 (the source's name); how it was run: as §2
PC-3 = assay: Growth inhibitory effect was assessed against the human prostate tumor cell line PC-3 using MTT assay; type: functional; conditions: read-out: ID50 (the source's name); how it was run: as §2
Mus musculus [2] = assay: as §1; type: organism-based; conditions: in vivo, 240 h
Mus musculus [3] = assay: Toxicity studies on male athymic NCr-nu mice administered ip daily for 5 consecutive days then rested for 10 days, and a second cycle of treatment also followed the q1d x 5 schedule; Death of all three mice; type: organism-based; conditions: in vivo, 240 h
Mus musculus [4] = assay: Toxicity studies on male athymic NCr-nu mice administered ip daily for 5 consecutive days then rested for 10 days, and a second cycle of treatment also followed the q1d x 5 schedule; Death of all treated mice; type: organism-based; conditions: in vivo, 240 h
Mus musculus [5] = assay: Toxicity studies on male athymic NCr-nu mice administered ip daily for 5 consecutive days then rested for 10 days, and a second cycle of treatment also followed the q1d x 5 schedule; Two treatment-related deaths out of three animals; type: organism-based; conditions: in vivo, 240 h

SMILES | mortality at 240 h [1] | IC50 (DuPro) | IC50 (DU-145) | IC50 (PC-3) | Lethal dose (Mus musculus [2]) | Lethal dose (Mus musculus [3]) | Lethal dose (Mus musculus [4]) | Lethal dose (Mus musculus [5])
CCNCCCCNCCCCNCCCCNCCCCNCC1CC1CNCCCCNCCCCNCCCCNCCCCNCC (stereo not given) | 100% | 340 nM | 200 nM | 400 nM | – | – | – | –
CCNCCCCNCC1CC1CNCCCCNCCCCNCC1CC1CNCCCCNCCCCNCC1CC1CNCCCCNCC.Cl (stereo not given) | – | 200 nM | 220 nM | 300 nM | 25 mg/kg | – | – | –
CCNCC1CC1CNCCCCNCC1CC1CNCC.Cl (stereo not given) | – | 260 nM | 60 nM | > 31200 nM | – | 75 mg/kg | – | –
CCNCC1CC1CNCC1CC1CNCC1CC1CNCC.Cl (stereo not given) | – | 630 nM | 80 nM | > 31500 nM | – | – | 75 mg/kg | –
CCNCCCCNCC1CC1CNCCCCNCC1CC1CNCCCCNCC.Cl (stereo not given) | – | 380 nM | 120 nM | > 31200 nM | – | – | – | 25 mg/kg
